Assay results from the array DNA melting data of Ke et al. (doi:10.1101/2024.01.08.574731).

What was measured:
[1] = folding enthalpy; higher = less favourable; fluorescence melt of hairpins on a sequencing array, two-state fit; details: sodium 0.088 M
In short: (§1)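 With Cy3 and quencher oligos annealed, library hairpins on a sequenced MiSeq flow cell were imaged for Cy3 fluorescence in 50 mM Na-HEPES pH 8.0, 25 mM NaCl, in 2.5 °C steps up to 60 °C. Melting temperature and folding enthalpy were derived from bootstrapped two-state fits of signals normalised to pre-quench Cy3 and to control constructs. Four replicates were combined by inverse variance, with fitted temperatures raised by 9.35 °C to match UV melts.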

[2] = melting temperature; fluorescence melt of hairpins on a sequencing array, two-state fit, raised by 9.35 °C to match UV melts; details: sodium 0.088 M
In short: as §1

Sequence	folding enthalpy [1]	Tm [2]
GGACTCGAAAGAGTTCC ((((((....))).)))	-21.2 kcal/mol	50.3 °C
GATCCTGGTGAGGATC ((((((....))))))	-42.1 kcal/mol	52.5 °C
GACAGAGGAAACTCCGTC (((.(((....))).)))	-18.3 kcal/mol	35 °C
GTATGGAAACATAC (((((....)))))	-23.5 kcal/mol	43.4 °C
GTGGTGTCGAAAGACCAC (((..(((....))))))	-16.8 kcal/mol	47.6 °C
GGCTCATCGAAAGATGCC (((..(((....))))))	-13.3 kcal/mol	37.5 °C
GGCTCGCCGAAAGGCGCC (((..(((....))))))	-6.98 kcal/mol	35.7 °C
GGCCCCGAAAGGGTAGCC ((((((....)))..)))	-23.7 kcal/mol	60.1 °C
GAAGGGGCGAAAGCCTTC (((..(((....))))))	-9.14 kcal/mol	35.2 °C
GCCGAGCGAAAGCTCTGC ((.((((....)))).))	-28.5 kcal/mol	58.7 °C
GTCAACGAAAGTTGTGAC ((((((....)))..)))	-10.8 kcal/mol	33 °C
GTCGGGCCGAAAGGCGAC (((..(((....))))))	-14.5 kcal/mol	51 °C
GTCCTCGAAAGAGACGAC ((((((....)))..)))	-20 kcal/mol	42 °C
GCGGATCGAAAGATACGC (((.(((....))).)))	-40.3 kcal/mol	68.7 °C
CGGAACGGAAACGTCCCG (((.(((....))).)))	-36.3 kcal/mol	47.1 °C
GATCTATTTTTAGATC ((((((....))))))	-42.5 kcal/mol	44.3 °C
GTGGCTCGAAAGAGACAC (((.(((....))).)))	-40.1 kcal/mol	68.9 °C
GTGGGCACGAAAGTGCAC (((..(((....))))))	-14.6 kcal/mol	65.4 °C
GGGTAAGAAATTACCC ((((((....))))))	-27.4 kcal/mol	50.9 °C
GTAACCCCGAAAGGGTAC (((..(((....))))))	-13.6 kcal/mol	35 °C
GTCTATGGAAACGTAGAC (((((.(....).)))))	-31.8 kcal/mol	43.7 °C
ACTCAGAAATGAGT (((((....)))))	-22 kcal/mol	36.7 °C
GCTATCCGAAAGGAAAGC (((.(((....))).)))	-31.4 kcal/mol	49 °C
GCACCCGAAAGGGCTTGC ((((((....)))..)))	-14.9 kcal/mol	46.6 °C

Sequence	folding enthalpy [1]	Tm [2]
GTCGCCGAAAGGCTTGAC ((((((....)))..)))	-12.1 kcal/mol	39.7 °C
GCAGCGGGAAACCGCTAC (.(((((....))))).)	-11.3 kcal/mol	40.2 °C
GGCAGCGAAAGCTAGGCC ((((((....)))..)))	-28.6 kcal/mol	55.3 °C
GCTTCTCCGAAAGGAAGC (((..(((....))))))	-24.2 kcal/mol	45.3 °C
GCGGGCGAAAGCCCCCGC ((((((....)))..)))	-11.2 kcal/mol	52.1 °C
GCCTCACGAAAGTGTGGC (((.(((....))).)))	-43.5 kcal/mol	63.5 °C
GGTGTTGGAAACAACGTC (..((((....))))..)	-26.5 kcal/mol	47.2 °C
GCGTCGTAACGC ((((....))))	-21.4 kcal/mol	55.3 °C
GGTGCTGGAAACAGTGCC ((..(((....)))..))	-37.8 kcal/mol	50.1 °C
GCCCTCCGAAAGGAAGGC (((.(((....))).)))	-30.8 kcal/mol	53 °C
GATCTGAAGGCAGATC ((((((....))))))	-41.9 kcal/mol	45.3 °C
GGTTAGGGAAACTTAACC (((((.(....).)))))	-25.1 kcal/mol	37.6 °C
GACTTACCGAAAGGTGTC (((..(((....))))))	-16.4 kcal/mol	36.3 °C
GGATCGCGAAAGCGCTCC (((.(((....))).)))	-25.3 kcal/mol	54.2 °C
GCATACCCGAAAGGGTGC (((..(((....))))))	-12.1 kcal/mol	49.7 °C
GTTTGAGGAAACTTAAGC (.((.((....)).)).)	-13.9 kcal/mol	31.9 °C
GATCGTTCTACGATC ((((((...))))))	-35.3 kcal/mol	59.6 °C
GATCCCAGGAGGGATC ((((((....))))))	-32.2 kcal/mol	59.9 °C
GAGTCCGAAAGGAGCCTC ((((((....)))..)))	-14.3 kcal/mol	34 °C
GGAGTAGGAAACTATTCC (((.(((....))).)))	-21.4 kcal/mol	37.5 °C
GTCCATGGAAACGTGGAC (((((.(....).)))))	-48.1 kcal/mol	52.9 °C
GCGGTCCGCCGC ((((....))))	-19.7 kcal/mol	63.6 °C
TCACAGAAATGTGA (((((....)))))	-14.6 kcal/mol	39.8 °C
GATCGTAGTGACGATC ((((((....))))))	-33.7 kcal/mol	56.6 °C

Sequence	folding enthalpy [1]	Tm [2]
GCGAACGAAAGTTTGCGC ((((((....)))..)))	-41.9 kcal/mol	61.8 °C
GTTAGCACGAAAGTGAAC (((..(((....))))))	-11.6 kcal/mol	27 °C
GAACAGGGAAACCTGTCC (.(((((....))))).)	-16.1 kcal/mol	35.1 °C
GCGGCCACCCGC ((((....))))	-19.8 kcal/mol	59.5 °C
GATCGGGATCCCGATC ((((((....))))))	-50.5 kcal/mol	59.5 °C
GCGTAGAACGC ((((...))))	-23.7 kcal/mol	54.6 °C
GCCCTGGGAAACCAAGGC (((.(((....))).)))	-30.1 kcal/mol	44.8 °C
AGAAGCAGAAATGGTTCT ((((.((....)).))))	-27.4 kcal/mol	34.5 °C
GATCAGGTACCTGATC ((((((....))))))	-40.6 kcal/mol	58.8 °C
GCATAGCGAAAGCCATGC ((((.((....)).))))	-28.5 kcal/mol	53.3 °C
GTCAGGGGAAACCTTGGC (.((.((....)).)).)	-17.3 kcal/mol	32.7 °C
GTGGGCCGAAAGGCTCAC (((.(((....))).)))	-29.6 kcal/mol	69.2 °C
GCCTAGCGAAAGCAACGC ((.(.((....)).).))	-8.35 kcal/mol	23.8 °C
GTCGGGTCGAAAGACGAC (((..(((....))))))	-19.8 kcal/mol	47.4 °C
GTGCGGGGAAACCCGTAC ((.((((....)))).))	-27.4 kcal/mol	59.1 °C
GTACACGAAAGTGTTAC ((((((....))).)))	-12.9 kcal/mol	42.5 °C
GCCAGGGAAACCTGGC ((((((....))))))	-37.4 kcal/mol	69.2 °C
GTTCAGGGAAACCTGAAC (((((((....)))))))	-43.2 kcal/mol	60.4 °C
GCTCTCGAAAGAGCCAGC ((((((....)))..)))	-11.3 kcal/mol	37.5 °C
GGGGAAGGAAACTTCTCC ((.((((....)))).))	-35.5 kcal/mol	45.4 °C
GGTGTTCGAAAGAATACC (((.(((....))).)))	-45.6 kcal/mol	53.6 °C
GCTGTTCCGAAAGGAAGC (((..(((....))))))	-14 kcal/mol	35.1 °C
GTTAGTGAAAACTAAC ((((((....))))))	-33.4 kcal/mol	49.3 °C
GATCGTACTCACGATC ((((((....))))))	-44.5 kcal/mol	53.9 °C

Sequence	folding enthalpy [1]	Tm [2]
GGTTGGGGAAACCCGATC (.(.(((....))).).)	-21.6 kcal/mol	34.4 °C
GCGTGCGCACGC ((((....))))	-45.7 kcal/mol	62.2 °C
GATCGAAGTTTCGATC ((((((....))))))	-44.8 kcal/mol	53.5 °C
GATCAGTACTCTGATC ((((((....))))))	-43.4 kcal/mol	50.4 °C
GGCCCTCCGAAAGGAGCC (((..(((....))))))	-10.6 kcal/mol	38.4 °C
GAAGTCGGAAACGATTTC (((.(((....))).)))	-30.6 kcal/mol	44.2 °C
GCGTGCGAAAGCAATCGC ((((((....)))..)))	-22.6 kcal/mol	52.7 °C
GTACAAGGAAACTCGTAC ((((.((....)).))))	-22 kcal/mol	29.1 °C
GTAGAGTCGAAAGACTAC (((..(((....))))))	-10.8 kcal/mol	35.1 °C
GCATGTGGAAACGCATGC (((((.(....).)))))	-44.7 kcal/mol	55.9 °C
GATTAAGAAATTAATC ((((((....))))))	-14.9 kcal/mol	30.4 °C
GACTGGACGAAAGTCGTC (((..(((....))))))	-12.4 kcal/mol	46.8 °C
GATCCGACTCGGATC ((((((...))))))	-38.9 kcal/mol	55.7 °C
GTCTGATCGAAAGATGAC (((..(((....))))))	-19.8 kcal/mol	30.1 °C
GCGACATTCGC ((((...))))	-14 kcal/mol	52.3 °C
GTGGTCCGAAAGGAACAC (((.(((....))).)))	-33.6 kcal/mol	65.4 °C
GCGCGACGAAAGTCTCGC (((.(((....))).)))	-34.3 kcal/mol	60.6 °C
GGTTTGGGAAACCAAACC (((((((....)))))))	-40.3 kcal/mol	64.6 °C
GCAACCGGAAACGGTCAC (..((((....))))..)	-8.88 kcal/mol	24.9 °C
GATCTGCCGCAGATC ((((((...))))))	-41.5 kcal/mol	48.1 °C
GATCCTTACCAGGATC ((((((....))))))	-33.6 kcal/mol	52.1 °C
